# Assay results taken from paper PMC3053384 (Pediatric blood & cancer, 2010).
# Where two headings read alike, the source gives them in different places. Marks after values point to notes of the source that are not given here.
# Assays:
# [1] = Pediatric phase 1 trial: plasma pharmacokinetics after first dose; design: species or system human; settings: in vivo
# [2] = test system: recurrent or refractory solid tumors; test: Pediatric phase 1 trial: tumor response; type: in vivo, human
# In short: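 Children with recurrent or refractory solid tumors received the test compound as a 1-hour IV infusion on days 1, 8 and 15 of each 28-day course, at 5, 7, 9 or 12 mg/m2/dose. The compound was diluted in 5% dextrose in water to a final ≤ 150 μg/mL. Patients with haematologic DLT continued at the next lower dose level. Radiographic response was assessed by NCI RECIST.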
# [3] = test system: adult tumors (breast, ovarian and other cancers); settings: 18 mg/m^2 once every 21 days; cited from earlier work
# [4] = target: kinesin spindle protein (KSP/HsEg5); settings: read-out: binding constant, Ki; cited from earlier work
# [5] = cited from earlier work
# [6] = Pediatric phase 1 trial: toxicity, DLT and MTD; type: in vivo, human; settings: for No. of patients with DLT: first course; for No. of courses with Grade 3 Anemia / No. of courses with Grade 3 Lymphopenia / No. of courses with Grade 3 Neutropenia / No. of courses with Grade 3 Thrombocytopenia / No. of courses with Grade 4 Anemia / No. of courses with Grade 4 Lymphopenia / No. of courses with Grade 4 Thrombocytopenia / No. of courses with Grade 4 Neutropenia: independent of frequency or attribution; for No. of courses with Grade 4 Neutropenia: dose-limiting
# [7] = test system: Ewing sarcoma, Wilms tumor, glioblastoma, rhabdoid tumor and acute lymphoblastic leukemia xenografts; settings: cited from earlier work
# [8] = 12 mg/m^2 dose level, of 6 evaluable
# [9] = Course 1 (19 courses), non-dose-limiting, related to protocol therapy
# [10] = Courses 2-7 (15 courses), non-dose-limiting, related to protocol therapy
structure (smiles),measurement,setting,value
"Cc1ccc(C(=O)N(CCCN)[C@@H](c2nc3cc(Cl)ccc3c(=O)n2Cc2ccccc2)C(C)C)cc1 [ispinesib, Ispinesib]",dose dependence of terminal t1/2,[1]; human,independent of dose
same,"volume of distribution at steady state (Vss), median",[1]; human,84 L/m^2
same,"volume of distribution at steady state (Vss), range",[1]; human,23-193 L/m^2
same,Clearance,"[1]; human, 5 mg/m2",5.3 L/hr/m^2
same,Cmax,"[1]; human, 5 mg/m2, Cmax",145 ng/mL
same,half-life,"[1]; human, 5 mg/m2, t1/2",9 h
same,half-life,"[1]; human, 7 mg/m2, t1/2",14 h
same,Clearance,"[1]; human, 12 mg/m2",13.5 L/hr/m^2
same,Vss,"[1]; human, 12 mg/m2",193 L/m^2
same,Cmax,"[1]; human, 12 mg/m2, Cmax",149 ng/mL
same,half-life,"[1]; human, 12 mg/m2, t1/2",13 h
same,Cmax,"[1]; human, iv, 5 mg/m2, Cmax",86 ng/mL
same,half-life,"[1]; human, iv, 5 mg/m2, t1/2",44 h
same,Cmax,"[1]; human, iv, 7 mg/m2, Cmax",244 ng/mL
same,half-life,"[1]; human, iv, 7 mg/m2, t1/2",32 h
same,Cmax,"[1]; human, iv, 12 mg/m2, Cmax",204 ng/mL
same,half-life,"[1]; human, iv, 12 mg/m2, t1/2",8 h
same,half-life,"[1]; human, terminal elimination half-life (t1/2), median",16 h
same,half-life,"[1]; human, terminal elimination half-life (t1/2), range",8 to 44 h
same,Clearance,[1]; 5 mg/m2,3.0 L/hr/m^2
same,Clearance,[1]; 7 mg/m2,1.2 L/hr/m^2
same,Vss,[1]; 7 mg/m2,51 L/m^2
same,Clearance,[1]; 12 mg/m2,7.1 L/hr/m^2
same,Vss,[1]; 12 mg/m2,83 L/m^2
same,complete courses of therapy with stable disease,"[2]; 7 mg/m^2 dose level, ependymoblastoma",7 courses
same,complete courses of therapy with stable disease,"[2]; 9 mg/m^2 dose level, alveolar soft part sarcoma",5 courses
same,complete courses of therapy with stable disease,"[2]; 12 mg/m^2 dose level, anaplastic astrocytoma",4 courses
same,objective tumor responses,[2]; 24 pediatric patients evaluable for response,no objective tumor responses
same,activity in other adult tumor indications,[3],No significant activity
same,Ki,[4],0.6 nM
same,maximum tolerated dose (MTD),"[5]; adult patients with breast cancer, day 1 and day 15 every 28 days",12 mg/m^2
same,maximum tolerated dose (MTD),"[5]; adult patients with solid tumors, day 1, 2 and 3 every 21 days",6 mg/m^2
same,maximum tolerated dose (MTD),"[5]; adult patients with solid tumors, weekly x 3 every 28 days",7 mg/m^2/dose
same,maximum tolerated dose (MTD),"[5]; adults with acute leukemia, days 1, 2 and 3 every 21 days",10 mg/m^2/dose
same,recommended adult phase II dose,"[5]; adults, weekly x 3 every 28 days",7 mg/m^2/dose
same,No. of patients with DLT,"[6]; 5 mg/m^2/dose, 3 evaluable patients",0
same,No. of patients with DLT,"[6]; 9 mg/m^2/dose, 6 evaluable patients",1
same,No. of patients with DLT,"[6]; 12 mg/m^2/dose, 6 evaluable patients",3
same,patients with dose-limiting hyperbilirubinemia (grade 3),[6]; [8],1/6
same,patients with dose-limiting neutropenia (grade 4),[6]; [8],2/6
same,pediatric MTD higher than recommended adult phase II dose,[6]; 9 vs 7 mg/m^2/dose,~30%
same,No. of courses with Grade 3 Anemia,[6]; Course 1 (19 courses),1
same,No. of courses with Grade 3 Lymphopenia,[6]; Course 1 (19 courses),2
same,No. of courses with Grade 3 Neutropenia,[6]; Course 1 (19 courses),5
same,No. of courses with Grade 3 Thrombocytopenia,[6]; Course 1 (19 courses),1
same,No. of courses with Grade 4 Anemia,[6]; Course 1 (19 courses),0
same,No. of courses with Grade 4 Lymphopenia,[6]; Course 1 (19 courses),1
same,No. of courses with Grade 4 Thrombocytopenia,[6]; Course 1 (19 courses),0
same,No. of courses with Grade 4 Neutropenia,[6]; Course 1 (19 courses),3 ^*
same,"No. of courses with ALT toxicity, Grade 3",[6]; [9],1
same,"No. of courses with ALT toxicity, Grades 1 and 2",[6]; [9],3
same,"No. of courses with AST toxicity, Grade 3",[6]; [9],1
same,"No. of courses with AST toxicity, Grades 1 and 2",[6]; [9],2
same,"No. of courses with Alkaline phosphatase toxicity, Grade 3",[6]; [9],0
same,"No. of courses with Alkaline phosphatase toxicity, Grades 1 and 2",[6]; [9],2
same,"No. of courses with Constipation, Grade 3",[6]; [9],0
same,"No. of courses with Constipation, Grades 1 and 2",[6]; [9],2
same,"No. of courses with Diarrhea, Grade 3",[6]; [9],0
same,"No. of courses with Diarrhea, Grades 1 and 2",[6]; [9],2
same,"No. of courses with Electrolyte abnormality, Grade 3",[6]; [9],0
same,"No. of courses with Electrolyte abnormality, Grades 1 and 2",[6]; [9],4
same,"No. of courses with Fatigue, Grade 3",[6]; [9],0
same,"No. of courses with Fatigue, Grades 1 and 2",[6]; [9],3
same,"No. of courses with Hyperbilirubinemia, Grade 3",[6]; [9],1
same,"No. of courses with Hyperbilirubinemia, Grades 1 and 2",[6]; [9],1
same,"No. of courses with Hypoalbuminemia, Grade 3",[6]; [9],0
same,"No. of courses with Hypoalbuminemia, Grades 1 and 2",[6]; [9],3
same,"No. of courses with Nausea, Grade 3",[6]; [9],0
same,"No. of courses with Nausea, Grades 1 and 2",[6]; [9],4
same,"No. of courses with Vomiting, Grade 3",[6]; [9],0
same,"No. of courses with Vomiting, Grades 1 and 2",[6]; [9],3
same,No. of courses with Grade 3 Anemia,[6]; Courses 2-7 (15 courses),0
same,No. of courses with Grade 3 Lymphopenia,[6]; Courses 2-7 (15 courses),2
same,No. of courses with Grade 3 Neutropenia,[6]; Courses 2-7 (15 courses),1
same,No. of courses with Grade 3 Thrombocytopenia,[6]; Courses 2-7 (15 courses),0
same,No. of courses with Grade 4 Anemia,[6]; Courses 2-7 (15 courses),0
same,No. of courses with Grade 4 Lymphopenia,[6]; Courses 2-7 (15 courses),0
same,No. of courses with Grade 4 Thrombocytopenia,[6]; Courses 2-7 (15 courses),0
same,No. of courses with Grade 4 Neutropenia,[6]; Courses 2-7 (15 courses),1 ^*
same,"No. of courses with ALT toxicity, Grades 1 and 2",[6]; [10],0
same,"No. of courses with AST toxicity, Grades 1 and 2",[6]; [10],0
same,"No. of courses with Alkaline phosphatase toxicity, Grades 1 and 2",[6]; [10],0
same,"No. of courses with Constipation, Grades 1 and 2",[6]; [10],0
same,"No. of courses with Diarrhea, Grades 1 and 2",[6]; [10],0
same,"No. of courses with Electrolyte abnormality, Grades 1 and 2",[6]; [10],0
same,"No. of courses with Fatigue, Grades 1 and 2",[6]; [10],1
same,"No. of courses with Hyperbilirubinemia, Grades 1 and 2",[6]; [10],0
same,"No. of courses with Hypoalbuminemia, Grades 1 and 2",[6]; [10],0
same,"No. of courses with Nausea, Grades 1 and 2",[6]; [10],1
same,"No. of courses with Vomiting, Grades 1 and 2",[6]; [10],1
same,maximum tolerated dose (MTD) and recommended phase II dose,"[6]; children with solid tumors, 1-hour iv infusion weekly x 3 every 28 days",9 mg/m^2/dose
same,primary dose-limiting adverse events,[6]; pediatric patients,neutropenia and hepatotoxicity
same,reversibility of neutropenia,[6]; pediatric patients,rapidly reversible
same,tolerability,"[6]; pediatric patients, 9 mg/m^2/dose weekly x 3 every 28 days",well tolerated
same,tolerability,"[6]; pediatric patients, 5-12 mg/m^2/dose weekly x 3 every 28 days",generally well tolerated
same,in vivo anti-tumor activity,[7],high level of in vivo anti-tumor activity
